pIC50: −log10 of the molar value. ≈ marks a conversion by molar mass, not a printed value.
Legend:
[1] = tested on: Pseudomonas aeruginosa; experiment: Ratio of MIC for Pseudomonas aeruginosa PAO1 harboring siderophore receptor piuA mutant to MIC for wild type Pseudomonas aeruginosa PAO1 in medium containing aztreonam and low-Fe by CLSI broth microdilution method; assay type: functional
[2] = tested on: Pseudomonas aeruginosa; experiment: Antibacterial activity against Pseudomonas aeruginosa PAO1 harboring siderophore receptor pfeA mutant in medium containing aztreonam and low-Fe by CLSI broth microdilution method; assay type: functional
[3] = tested on: Pseudomonas aeruginosa; experiment: Ratio of MIC for Pseudomonas aeruginosa PAO1 harboring siderophore receptor pirA and pfeA double mutant to MIC for wild type Pseudomonas aeruginosa PAO1 in medium containing aztreonam and low-Fe by CLSI broth microdilution method; assay type: functional
[4] = tested on: Pseudomonas aeruginosa; experiment: Antibacterial activity against Pseudomonas aeruginosa PAO1 harboring siderophore receptor pfeA mutant in Mueller-Hinton broth medium by CLSI broth microdilution method; assay type: functional
How it was run: (§1)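 MIC by CLSI broth microdilution in standard Mueller Hinton broth. Tested against wild-type P. aeruginosa PAO1 and an isogenic panel lacking one or more siderophore receptors.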

[5] = tested on: Escherichia coli; experiment: Antibacterial activity against Escherichia coli DH5alpha expressing beta-lactamase KPC-3 by CLSI broth microdilution method; assay type: functional; details: DH5[alpha]
[6] = tested on: Pseudomonas aeruginosa; experiment: Antibacterial activity against Pseudomonas aeruginosa PAO1 harboring siderophore receptor piuA, pfeA and pirA mutant in medium containing aztreonam and low-Fe by CLSI broth microdilution method; assay type: functional
[7] = tested on: Escherichia coli; experiment: Antibacterial activity against Escherichia coli DH5alpha expressing beta-lactamase TEM-1 by CLSI broth microdilution method; assay type: functional; details: DH5[alpha]
[8] = tested on: Pseudomonas aeruginosa; experiment: Antibacterial activity against Pseudomonas aeruginosa 1091-05 by CLSI broth microdilution method; assay type: functional
[9] = tested on: Pseudomonas aeruginosa; experiment: Ratio of MIC for Pseudomonas aeruginosa PAO1 harboring siderophore receptor pirA and pfeA double mutant to MIC for wild type Pseudomonas aeruginosa PAO1 in Mueller-Hinton broth medium by CLSI broth microdilution method; assay type: functional
How it was run: (§2)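 Receptor-deficient PAO1 strain MIC divided by parent PAO1 MIC. Both MICs were obtained by CLSI broth microdilution in standard Mueller Hinton broth. A shift greater than 4× was taken to indicate that the deleted receptor(s) take part in drug uptake.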

[10] = tested on: Escherichia coli; experiment: Antibacterial activity against Escherichia coli DH5alpha expressing beta-lactamase VIM-2 by CLSI broth microdilution method; assay type: functional; details: DH5[alpha]
[11] = tested on: Pseudomonas aeruginosa; experiment: Antibacterial activity against Pseudomonas aeruginosa PAO1 harboring siderophore receptor piuA, pfeA and pirA mutant in medium containing low-Fe by CLSI broth microdilution method; assay type: functional
How it was run: (§3)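 MIC by CLSI broth microdilution in a modified Mueller Hinton broth depleted of iron to mimic the low-iron in vivo environment. Tested against PAO1 and isogenic strains lacking one or more siderophore receptors.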

[12] = tested on: Pseudomonas aeruginosa; experiment: Antibacterial activity against Pseudomonas aeruginosa PAO1 harboring siderophore receptor piuA and fpvA double mutant in Mueller-Hinton broth medium by CLSI broth microdilution method; assay type: functional; how it was run: as §1
[13] = Displacement of fluorescent Bocillin FL from Pseudomonas aeruginosa PBP1b
[14] = tested on: Pseudomonas aeruginosa; experiment: Antibacterial activity against Pseudomonas aeruginosa PAO1 in medium containing low-Fe by CLSI broth microdilution method; assay type: functional; how it was run: as §3
[15] = tested on: Pseudomonas aeruginosa; experiment: Ratio of MIC for Pseudomonas aeruginosa PAO1 harboring siderophore receptor pfeA mutant to MIC for wild type Pseudomonas aeruginosa PAO1 in Mueller-Hinton broth medium by CLSI broth microdilution method; assay type: functional; how it was run: as §2
[16] = tested on: Pseudomonas aeruginosa; experiment: Ratio of MIC for Pseudomonas aeruginosa PAO1 harboring siderophore receptor piuA, pfeA and pirA mutant to MIC for wild type Pseudomonas aeruginosa PAO1 in Mueller-Hinton broth medium by CLSI broth microdilution method; assay type: functional
How it was run: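 Broth microdilution MIC per CLSI in standard Mueller-Hinton broth, run against wild-type P. aeruginosa PAO1 and isogenic PAO1 strains lacking one or more siderophore receptors. Value is the mutant-strain MIC divided by the PAO1 MIC.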

[17] = tested on: Pseudomonas aeruginosa; experiment: Ratio of MIC for Pseudomonas aeruginosa PAO1 harboring siderophore receptor pirA and pfeA double mutant to MIC for wild type Pseudomonas aeruginosa PAO1 in medium containing low-Fe by CLSI broth microdilution method; assay type: functional
How it was run: (§4)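 Ratio of strain MIC to PAO1 MIC. Both MICs were obtained by CLSI broth microdilution in iron-depleted modified Mueller Hinton broth. A shift greater than 4× versus the parent was read as the deleted receptor(s) taking part in uptake.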

[18] = tested on: Pseudomonas aeruginosa; experiment: Ratio of MIC for Pseudomonas aeruginosa PAO1 harboring siderophore receptor fpvA mutant to MIC for wild type Pseudomonas aeruginosa PAO1 in medium containing aztreonam and low-Fe by CLSI broth microdilution method; assay type: functional
[19] = tested on: Pseudomonas aeruginosa; experiment: Antibacterial activity against Pseudomonas aeruginosa PAO1 harboring siderophore receptor piuA and pfeA double mutant in Mueller-Hinton broth medium by CLSI broth microdilution method; assay type: functional; how it was run: as §1
[20] = tested on: Escherichia coli; experiment: Antibacterial activity against Escherichia coli DH5alpha expressing beta-lactamase NDM-1 by CLSI broth microdilution method; assay type: functional; details: DH5[alpha]
[21] = tested on: Escherichia coli; experiment: Antibacterial activity against Escherichia coli DH5alpha expressing beta-lactamase OXA-24/40 by CLSI broth microdilution method; assay type: functional; details: DH5[alpha]
[22] = tested on: Pseudomonas aeruginosa; experiment: Ratio of MIC for Pseudomonas aeruginosa PAO1 harboring siderophore receptor piuA and fpvA double mutant to MIC for wild type Pseudomonas aeruginosa PAO1 in medium containing low-Fe by CLSI broth microdilution method; assay type: functional
How it was run: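 CLSI broth microdilution MICs in a modified Mueller-Hinton broth depleted of iron to mimic low in vivo iron. Tested against wild-type PAO1 and isogenic siderophore receptor knockout strains. Reported as the knockout-strain MIC divided by the PAO1 MIC in the same iron-depleted medium.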

[23] = tested on: Pseudomonas aeruginosa; experiment: Antibacterial activity against Pseudomonas aeruginosa PAO1 harboring siderophore receptor piuA mutant in Mueller-Hinton broth medium by CLSI broth microdilution method; assay type: functional; how it was run: as §1
[24] = tested on: Escherichia coli; experiment: Antibacterial activity against Escherichia coli DH5alpha harboring pUCP26 empty vector by CLSI broth microdilution method; assay type: functional; details: DH5[alpha]
[25] = tested on: Pseudomonas aeruginosa; experiment: Antibacterial activity against Pseudomonas aeruginosa PAO1 harboring siderophore receptor fpvA mutant in medium containing aztreonam and low-Fe by CLSI broth microdilution method; assay type: functional
[26] = tested on: Pseudomonas aeruginosa; experiment: Antibacterial activity against Pseudomonas aeruginosa PAO1 harboring siderophore receptor fptA mutant in medium containing aztreonam and low-Fe by CLSI broth microdilution method; assay type: functional
[27] = tested on: Pseudomonas aeruginosa; experiment: Antibacterial activity against Pseudomonas aeruginosa PAO1 harboring siderophore receptor fptA mutant in Mueller-Hinton broth medium by CLSI broth microdilution method; assay type: functional; how it was run: as §1
[28] = tested on: Pseudomonas aeruginosa; experiment: Ratio of MIC for Pseudomonas aeruginosa PAO1 harboring siderophore receptor pfeA mutant to MIC for wild type Pseudomonas aeruginosa PAO1 in medium containing low-Fe by CLSI broth microdilution method; assay type: functional; how it was run: as §4
[29] = tested on: Pseudomonas aeruginosa; experiment: Ratio of MIC for Pseudomonas aeruginosa PAO1 harboring siderophore receptor pirA mutant to MIC for wild type Pseudomonas aeruginosa PAO1 in Mueller-Hinton broth medium by CLSI broth microdilution method; assay type: functional; how it was run: as §2

SMILES: CC(C)(O/N=C(\C(=O)N[C@H]1CON(C2(C(=O)O)C[C@H](N3C(=O)c4cc(O)c(O)cc4C3=O)C(=O)O2)C1=O)c1csc(N)n1)C(=O)O (some centres undefined)
- Ratio [1]: 1
- MIC [2]: 4 µg/mL (≈ 6.04 µM)
- Ratio [3]: 1
- MIC [4]: 0.5 µg/mL (≈ 0.755 µM)
- MIC [5]: 0.03 µg/mL (≈ 0.0453 µM)
- MIC [6]: 4 µg/mL (≈ 6.04 µM)
- MIC [7]: 0.06 µg/mL (≈ 0.0906 µM)
- MIC [8]: 0.5 µg/mL (≈ 0.755 µM)
- Ratio [9]: 1
- MIC [10]: 0.015 µg/mL (≈ 0.0226 µM)
- MIC [11]: 0.25 µg/mL (≈ 0.377 µM)
- MIC [12]: 16 µg/mL (≈ 24.1 µM)
- pIC50 [13]: 6.57
- MIC [14]: ≤ 0.03 µg/mL
- Ratio [15]: 1
- Ratio [16]: 32
- Ratio [17]: 1
- Ratio [18]: 0.5
- MIC [19]: 8 µg/mL (≈ 12.1 µM)
- MIC [20]: 0.03 µg/mL (≈ 0.0453 µM)
- MIC [21]: 0.03 µg/mL (≈ 0.0453 µM)
- Ratio [22]: >=8
- MIC [23]: 8 µg/mL (≈ 12.1 µM)
- MIC [24]: 0.03 µg/mL (≈ 0.0453 µM)
- MIC [25]: 2 µg/mL (≈ 3.02 µM)
- MIC [26]: 4 µg/mL (≈ 6.04 µM)
- MIC [27]: 4 µg/mL (≈ 6.04 µM)
- Ratio [28]: 1
- Ratio [29]: 1
